Legend:
HeLa [1] = test: Cytostatic activity against thymidine-kinase deficient human HeLa cells […]; type: functional, cell-based
CCRF-CEM [2] = test: Cytostatic activity against human CEM/0 cells after 72 hrs by cell counting; type: functional, cell-based
Summary of the method: (§1)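 Suspension leukemia cells in DMEM with 10% FBS, 10 mM Hepes and 1 mM sodium pyruvate at 37 °C under 5% CO2. Seeded at 60 000 cells/well with graded compound levels. Grown 48 h (L1210) or 72 h (CEM), then counted by Coulter counter. […] Mean ± SD of two to four independent experiments.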

L1210 [3] = test: Cytostatic activity against Mycoplasma hyorhinis-infected mouse L1210 cells after 48 hrs by cell counting; type: functional, cell-based; conditions: L1210, 48 h
Summary of the method: (§2)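 Suspension leukemia cells in DMEM with 10% FBS, 10 mM Hepes and 1 mM sodium pyruvate at 37 °C under 5% CO2. Seeded at 60 000 cells/well with graded compound levels. Grown 48 h (L1210) or 72 h (CEM), then counted by Coulter counter. Mean ± SD of two to four independent experiments.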

[4] = Cytostatic activity against mouse L1210/0 cells after 48 hrs by cell counting; type: functional, cell-based; conditions: L1210/0, 48 h; summary of the method: as §2
CCRF-CEM [5] = test: Cytostatic activity against thymidine-kinase deficient human CEM cells after 72 hrs by cell counting; type: functional, cell-based; summary of the method: as §2
HeLa [6] = test: Cytostatic activity against human HeLa cells […] by cell counting; type: functional, cell-based
L1210 [7] = test: Ratio of FUDR IC50 to compound IC50 for thymidine-kinase deficient mouse L1210 cells after 48 hrs by cell counting; type: functional
L1210 [8] = test: Ratio of IC50 for Mycoplasma hyorhinis-infected mouse L1210 cells to IC50 for mouse L1210/0 cells after 48 hrs by cell counting; type: functional
Summary of the method: (§3)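 Murine L1210/0 cells were compared with L1210/TK cells, selected for resistance to 5-bromo-2'-dUrd, and with L1210.Hyor cells, chronically infected with Mycoplasma hyorhinis. Cells were grown in DMEM with 10% FBS, 10 mM Hepes and 1 mM pyruvate at 37 °C and 5% CO2, then seeded at 60 000 cells/well with compound. They were Coulter-counted after 48 h. […] Mean of 2–4 experiments.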

L1210 [9] = test: Cytostatic activity against thymidine-kinase deficient mouse L1210 cells after 48 hrs by cell counting; type: functional, cell-based; conditions: L1210, 48 h; summary of the method: as §2
L1210 [10] = test: Ratio of IC50 for thymidine-kinase deficient mouse L1210 cells to IC50 for mouse L1210/0 cells after 48 hrs by cell counting; type: functional; summary of the method: as §3
HeLa [11] = test: Ratio of IC50 for thymidine-kinase deficient human HeLa cells to IC50 for human HeLa cells by cell counting
CCRF-CEM [12] = test: Ratio of IC50 for human CEM cells expressing human ENT1 transporter in presence of NBMPR to IC50 for human CEM cells expressing human ENT1 transporter; type: functional
Summary of the method: (§4)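 Human T-lymphocyte CEM cells with (CEM/hEnt-1) or lacking (CEM/hEnt-0) the hENT1 transporter were seeded at 60 000 cells/well with graded compound concentrations. Transporter-inhibition runs added dipyridamole (10 μM) or NBMPR (10 μM) to CEM/hEnt-1 cells. […] Ratios are formed against untreated CEM/hEnt-1 IC50. Mean of 2–4 experiments.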

CCRF-CEM [13] = test: Cytostatic activity against human CEM cells expressing human ENT1 transporter after 72 hrs by cell counting in presence of dipyridamole; type: functional, cell-based
Summary of the method: (§5)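 CEM/hEnt-1 cells with 10 μM dipyridamole or 10 μM NBMPR added alongside graded compound levels, in DMEM with 10% FBS, 10 mM Hepes and 1 mM sodium pyruvate at 37 °C under 5% CO2. Seeded at 60 000 cells/well, counted by Coulter counter after 3 days.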

[14] = Hydrolytic stability in aqueous buffer at pH 1 at 2.6 mg measured every 12 mins over 14 hrs by [31P]NMR spectroscopy; type: physicochemical; conditions: pH 1, 14 h
Summary of the method: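 Compound (2.6 mg) in methanol-d4 with pH 1 buffer made from equal parts 0.2 M HCl and 0.2 M KCl. 31P NMR at 37 °C, spectra recorded every 12 min over 14 h.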

CCRF-CEM [15] = test: Ratio of IC50 for ENT1 transporter-deficient human CEM cells to IC50 for human CEM cells expressing human ENT1 transporter after 72 hrs by cell counting; type: functional; summary of the method: as §4
CCRF-CEM [16] = test: Ratio of IC50 for human CEM cells expressing human ENT1 transporter in presence of dipyridamole to IC50 for human CEM cells expressing human ENT1 transporter; type: functional; summary of the method: as §4
CCRF-CEM [17] = test: Cytostatic activity against ENT1 transporter-deficient human CEM cells after 72 hrs by cell counting; type: functional, cell-based; summary of the method: as §1
CCRF-CEM [18] = test: Cytostatic activity against human CEM cells expressing human ENT1 transporter after 72 hrs by cell counting; type: functional, cell-based; summary of the method: as §1
CCRF-CEM [19] = test: Cytostatic activity against human CEM cells expressing human ENT1 transporter after 72 hrs by cell counting in presence of NBMPR; type: functional, cell-based; summary of the method: as §5
[20] = Stability of the compound in potassium phosphate buffer at pH 7.4 assessed as E.coli thymidine phosphorylase-mediated release of 5-FU after 5 mins by [19F] NMR spectroscopy; type: ADME; conditions: pH 7.4, 5 min
Summary of the method: (§6)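 Compound (6.0 mg) in methanol-d4 plus 300 mM potassium phosphate buffer pH 7.4. […] 19F NMR recorded at 5 min, 14 h and 72 h at 25 °C, with 5-FU identified by its signal near δF 169.50 ppm.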

[21] = Hydrolytic stability in aqueous buffer at pH 8 at 4.5 mg measured every 12 mins over 14 hrs by [31P]NMR spectroscopy; type: physicochemical; conditions: pH 8, 14 h
Summary of the method: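 Compound (4.5 mg) in methanol-d4 with pH 8 buffer (0.1 M Na2HPO4 adjusted with 0.1 M HCl). In situ 31P NMR (202 MHz) at 37 °C, spectra recorded every 12 min over 14 h.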

[22] = Stability of the compound in potassium phosphate buffer at pH 7.4 assessed as E.coli thymidine phosphorylase-mediated release of 5-FU after 14 to 72 hrs by [19F] NMR spectroscopy; type: ADME; summary of the method: as §6

Structure (SMILES)	IC50 (HeLa [1]) [µM]	IC50 (CCRF-CEM [2]) [nM]	IC50 (L1210 [3]) [nM]	IC50 [4] [nM]	IC50 (CCRF-CEM [5]) [µM]	IC50 (HeLa [6]) [nM]	Ratio IC50 (L1210 [8])	IC50 (L1210 [9]) [µM]	also measured
C[C@H](NP(=O)(OC[C@H]1O[C@@H](n2cc(F)c(=O)[nH]c2=O)C[C@@H]1O)Oc1ccccc1)C(=O)OC1CCCCC1 (mixture of isomers)	5.9	170	40	32	1.2	180	1.25	0.14	Ratio IC50 (L1210 [7]): 21
COC(=O)[C@H](C)NP(=O)(OC[C@H]1O[C@@H](n2cc(F)c(=O)[nH]c2=O)C[C@@H]1O)Oc1ccccc1 (mixture of isomers)	4.7	700	870	40	35	280	22	41	Ratio IC50 (L1210 [10]): 2000; Ratio IC50 (HeLa [11]): 15
C[C@H](NP(=O)(OC[C@H]1O[C@@H](n2cc(F)c(=O)[nH]c2=O)C[C@@H]1O)Oc1ccccc1)C(=O)OCc1ccccc1 (mixture of isomers)	19	180	150	26	22	130	5.8	13	Ratio IC50 (CCRF-CEM [12]): 2; IC50 (CCRF-CEM [13]): 660 nM; Stability [14]: Stable; Ratio IC50 (CCRF-CEM [15]): 7; Ratio IC50 (CCRF-CEM [16]): 2; IC50 (CCRF-CEM [17]): 1400 nM; IC50 (CCRF-CEM [18]): 130 nM; IC50 (CCRF-CEM [19]): 720 nM; Stability [20]: Stable; Stability [21]: Stable; Stability [22]: Stable

From ChEMBL document CHEMBL2177092, “Phosphoramidate ProTides of the anticancer agent FUDR successfully deliver the preformed bioactive monophosphate in cells and confer advantage over the parent nucleoside” (J Med Chem, 2011)
